Key:
[1] = Inhibition of Proteus vulgaris CCM 1956 urease by berthelot colorimetric assay
In short: (§1)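 Urease partially purified from the cells of each strain, which were grown aerobically at 37 °C in yeast extract/urea/1 mM NiCl2 medium at pH 9.0. Purification used anion exchange followed by phenyl-Sepharose. Enzyme incubated at 30 °C in 3 mM phosphate pH 7.0 with increasing inhibitor concentrations and urea 10–100 mM. Activity read by modified Berthelot colorimetry. IC50 and Ki were derived by equation fitting.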

[2] = Inhibition of Bacillus pasteurii CCM 2056 urease by berthelot colorimetric assay; set-up: species or system Sporosarcina pasteurii; in short: as §1
[3] = Inhibition of Klebsiella aerogenes urease

Row | Ki [3] | Structure (SMILES) | IC50 [1] | Ki [1] | IC50 [2] | Ki [2]
1 | – | O=C(NCP(=O)(O)CO)OCc1ccccc1 | 377 µM | 41.9 µM | 889 µM | 376 µM
2 | – | O=C(NCP(O)(=S)CO)OCc1ccccc1 (stereo not drawn) | 976 µM | 143 µM | 1420 µM | 428 µM
3 | – | NCC(=O)NCP(=O)(O)CO | 14.9 µM | 7.3 µM | 85 µM | 30.5 µM
4 | – | CNCC(=O)NCP(=O)(O)CO | 20.6 µM | 16.2 µM | 25.4 µM | 10.6 µM
5 | – | CN(C)CC(=O)NCP(=O)(O)CO | 0.86 µM | 0.43 µM | 2.15 µM | 1.15 µM
6 | – | O=C(CNC(=O)OCc1ccccc1)NCP(=O)(O)CO | 3.6 µM | 1.96 µM | 5 µM | 1.35 µM
7 | – | CP(=O)(O)CNC(=O)CN | – | 30 µM | – | –
8 | – | CN(C)CP(=O)(O)CO [(DIMETHYLAMINO)METHYL(HYDROXYMETHYL)PHOSPHINIC ACID] | 17.2 µM | 3.1 µM | 67.6 µM | 5 µM
9 | 2.6 µM | CC(=O)NO [ACETOHYDROXAMIC ACID] | – | – | – | –
10 | – | NCP(=O)(O)CO [AMINOMETHYL(HYDROXYMETHYL)PHOSPHINIC ACID] | 47.7 µM | 27.5 µM | 423 µM | 95 µM
11 | – | O=C(NCP(=O)(O)CO)c1ccccc1 [BENZOYLAMINOMETHYL(HYDROXYMETHYL)PHOSPHINIC ACID] | 28 µM | 9.2 µM | 69 µM | 31.9 µM
12 | – | CNCP(=O)(O)CO [HYDROXYMETHYL((METHYLAMINO)METHYL)PHOSPHINIC ACID] | 0.96 µM | 0.36 µM | 1.59 µM | 0.43 µM
13 | – | CNCP(C)(=O)O [METHYL((METHYLAMINO)METHYL)PHOSPHINIC ACID] | – | 27 µM | – | –
